The term half-life denotes the time in which the quantity being followed falls by half. One may read the clearance as the rate of elimination divided by the concentration. As usually defined, the IC50 is the point on the concentration scale where inhibition reaches its midpoint. A word on the Ki: it is the equilibrium dissociation constant of an inhibitor or competing ligand from its target. By Cmax is commonly meant the maximum level reached in the sampled fluid or tissue. The term bioavailability denotes the share of a dose that reaches the circulation, judged against a reference dose that is usually intravenous. As a reminder, the T/C is the result in the treated group divided by that in the control group, in per cent.

A short description of series [1]: Stability in rat liver microsomes after 30 mins. (Liver microsomes are a subcellular fraction often used to study metabolism.)
A short description of series [2]: Stability in human liver microsomes after 30 mins.
Series [3] is described as follows: Unbound intrinsic clearance in mouse hepatocytes assessed per million cells. The series is classed as ADME, cell-based, Hepatocyte.
A short description of series [4]: Half life in rat at 1 mg/kg, iv. The series is classed as ADME, organism-based. To be noted: in vivo.
Series [5] is described as follows: Clearance in rat at 1 mg/kg, iv. To be noted: in vivo. The series is classed as ADME, organism-based.
Series [6] can be described thus: Unbound intrinsic clearance in human hepatocytes assessed per million cells. It is filed as ADME, cell-based, Hepatocyte.
For series [7], the target named is T1, Hepatocyte growth factor receptor (Homo sapiens, UniProt P08581). Description: Inhibition of c-MET in human SNU-5 cells measured after 6 hrs by steady-glo luciferase reporter gene assay. The series is classed as cell-based. (In general: Reporter assays use an easily measured gene product as a stand-in for the process of interest.)
The target in series [8] is T1, Hepatocyte growth factor receptor. As to the kind of experiment: Inhibition of c-Met (unknown origin) using poly Glu-Tyr as substrate preincubated for 10 mins followed by ATP addition by phosphoenolpyruvate/pyruvate kinase/lactate dehydrogenase coupled radiometric assay.
Series [9] is described as follows: Half life in dog at 0.8 mg/kg, iv. To be noted: in vivo. It is filed as ADME, organism-based, Canis lupus familiaris. In short, it runs like this: (§1)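 For dogs, dosing was IV 0.8 mpk or PO 12 mpk, the oral formulation being 30% PG/10% Solutol/1% HPMC-AS. IV and PO parameters were obtained from the corresponding arms.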
Series [10] is described as follows: Cmax in dog at 12 mg/kg, po. Also on record: route oral, dose 12 mg/kg. It is filed as ADME, organism-based, Canis lupus familiaris. To be noted: in vivo. In short, it runs like this:
as §1

Series [11] can be described thus: Volume of distribution at steady state in mouse at 0.8 mg/kg, iv. It is filed as ADME, organism-based. The conditions noted are these: in vivo, read-out: Vdss. The method in brief:
(§2)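 Mice received IV 0.8 mpk or PO 13 mpk, the oral dose in 0.5% MC/0.1% Tween 80 vehicle. Parameters came from the respective IV or PO dosing.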

Series [12] in a line: AUC in dog at 12 mg/kg, po. It is filed as ADME, organism-based, Canis lupus familiaris. Also on record: dose 12 mg/kg. The conditions noted are these: in vivo. The method in brief: as §1
Series [13] is described as follows: AUC in rat at 2.6 mg/kg, po. To be noted: in vivo. Also on record: dose 2.6 mg/kg. It is filed as ADME, organism-based. In short, it runs like this: (§3)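 Rats received IV 0.9 mpk or PO 2.6 mpk, the oral dose formulated in 0.5% MC/0.1% Tween 80. PK parameters were derived from the IV and PO dosing arms.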
Series [14] is described as follows: Oral bioavailability in rat at 2.6 mg/kg. It is filed as ADME, organism-based. To be noted: in vivo. The method in brief:
as §3

A short description of series [15]: Oral bioavailability in dog at 12 mg/kg. It is filed as ADME, organism-based, Canis lupus familiaris. The conditions noted are these: in vivo. The method in brief:
as §1

Series [16] is described as follows: AUC in mouse at 13 mg/kg, po. The series is classed as ADME, organism-based. Set-up: dose 13 mg/kg. The conditions noted are these: in vivo. In short, it runs like this: as §2
The nature of series [17]: Volume of distribution at steady state in dog at 0.8 mg/kg, iv. The series is classed as ADME, organism-based, Canis lupus familiaris. The conditions noted are these: in vivo, read-out: Vdss. The method in brief:
as §1

In series [18] the test system is SNU-5. Description: Antitumor activity against human SNU-5 cells xenografted in SCID mouse assessed as tumor regression measured 38 days post tumor implantation. It is filed as functional. In short, it runs like this: (§4)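 SCID mice carrying SNU-5 tumors were dosed at 3, 10 or 30 mpk. Tumor growth was compared with untreated controls as T/C. Body weight was followed through the dosing regimen.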
In general terms: A xenograft is tissue or cells of one species grown in another, often human tumour cells in immunodeficient mice.

A short description of series [19]: Clearance in monkey at 0.9 mg/kg, iv. The series is classed as ADME, organism-based, Macaca mulatta. The conditions noted are these: rhesus monkey, in vivo.
Series [20] deals with SNU-5. Description: Antitumor activity against human SNU-5 cells xenografted in SCID mouse assessed as tumor growth at 10 mg/kg qd measured 38 days post tumor implantation relative to control. The series is classed as functional. The method in brief:
as §4

A short description of series [21]: Volume of distribution at steady state in monkey at 0.9 mg/kg, iv. The series is classed as ADME, organism-based, Macaca mulatta. The conditions noted are these: rhesus monkey, in vivo, read-out: Vdss.
Series [22] in a line: Cmax in rat at 2.6 mg/kg, po. It is filed as ADME, organism-based. Also on record: route oral, dose 2.6 mg/kg. To be noted: in vivo. The method in brief: as §3
Series [23] deals with SNU-5. As to the kind of experiment: Antitumor activity against human SNU-5 cells xenografted in SCID mouse assessed as tumor regression at 30 mg/kg qd measured 38 days post tumor implantation relative to control. The series is classed as functional. In short, it runs like this: as §4
Series [24] deals with cGMP-inhibited 3',5'-cyclic phosphodiesterase 3A (Homo sapiens, UniProt Q14432). As to the kind of experiment: Inhibition of recombinant human N-terminal GST/His-tagged PDE3A (669 to 1141 residues) expressed in baculovirus infected Sf9 insect cells using iFL-cAMP as substrate preincubated for 15 mins followed by substrate addition and measured after 40 mins by fluorescence assay.

The species entered for series [25] is Homo sapiens. Description: Selectivity ratio of IC50 for inhibition of recombinant human N-terminal GST/His-tagged PDE3A (669 to 1141 residues) expressed in baculovirus infected Sf9 insect cells to IC50 for inhibition of c-MET in human SNU-5 cells.
The nature of series [26]: Half life in monkey at 0.9 mg/kg, iv. The series is classed as ADME, organism-based, Macaca mulatta. The conditions noted are these: rhesus monkey, in vivo.
Series [27] can be described thus: Oral bioavailability in mouse at 13 mg/kg. It is filed as ADME, organism-based. To be noted: in vivo. In short, it runs like this:
as §2

Series [28] in a line: Toxicity in human SNU-5 cells xenografted SCID mouse assessed as body weight loss at 30 mg/kg qd. It is filed as organism-based. The conditions noted are these: in vivo. The method in brief: as §4
Series [29] can be described thus: Clearance in rat at 0.9 mg/kg, iv. The series is classed as ADME, organism-based. To be noted: in vivo. The method in brief:
as §3

For series [30], the system named is SNU-5. As to the kind of experiment: Antitumor activity against human SNU-5 cells xenografted in SCID mouse assessed as tumor growth at 3 mg/kg qd measured 38 days post tumor implantation relative to control. It is filed as functional. The method in brief: as §4
A short description of series [31]: Half life in mouse at 0.8 mg/kg, iv. To be noted: in vivo. The series is classed as ADME, organism-based. The method in brief: as §2
Series [32] in a line: Volume of distribution at steady state in rat at 0.9 mg/kg, iv. The series is classed as ADME, organism-based. The conditions noted are these: in vivo, read-out: Vdss. In short, it runs like this: as §3
Series [33] is described as follows: Half life in rat at 0.9 mg/kg, iv. To be noted: in vivo. The series is classed as ADME, organism-based. In short, it runs like this: as §3
Series [34] is described as follows: Clearance in dog at 0.8 mg/kg, iv. The conditions noted are these: in vivo. It is filed as ADME, organism-based, Canis lupus familiaris. The method in brief:
as §1

A short description of series [35]: Cmax in mouse at 13 mg/kg, po. It is filed as ADME, organism-based. Also on record: route oral, dose 13 mg/kg. The conditions noted are these: in vivo. In short, it runs like this: as §2
A short description of series [36]: Clearance in mouse at 0.8 mg/kg, iv. To be noted: in vivo. It is filed as ADME, organism-based. In short, it runs like this:
as §2

A short description of series [37]: Stability in rat hepatocytes after 30 mins. The conditions noted are these: read-out: Stabilty. It is filed as ADME, cell-based, Hepatocyte.

cGMP-inhibited 3',5'-cyclic phosphodiesterase 3A, sequence (Q14432 whole entry, the tested form may be a part): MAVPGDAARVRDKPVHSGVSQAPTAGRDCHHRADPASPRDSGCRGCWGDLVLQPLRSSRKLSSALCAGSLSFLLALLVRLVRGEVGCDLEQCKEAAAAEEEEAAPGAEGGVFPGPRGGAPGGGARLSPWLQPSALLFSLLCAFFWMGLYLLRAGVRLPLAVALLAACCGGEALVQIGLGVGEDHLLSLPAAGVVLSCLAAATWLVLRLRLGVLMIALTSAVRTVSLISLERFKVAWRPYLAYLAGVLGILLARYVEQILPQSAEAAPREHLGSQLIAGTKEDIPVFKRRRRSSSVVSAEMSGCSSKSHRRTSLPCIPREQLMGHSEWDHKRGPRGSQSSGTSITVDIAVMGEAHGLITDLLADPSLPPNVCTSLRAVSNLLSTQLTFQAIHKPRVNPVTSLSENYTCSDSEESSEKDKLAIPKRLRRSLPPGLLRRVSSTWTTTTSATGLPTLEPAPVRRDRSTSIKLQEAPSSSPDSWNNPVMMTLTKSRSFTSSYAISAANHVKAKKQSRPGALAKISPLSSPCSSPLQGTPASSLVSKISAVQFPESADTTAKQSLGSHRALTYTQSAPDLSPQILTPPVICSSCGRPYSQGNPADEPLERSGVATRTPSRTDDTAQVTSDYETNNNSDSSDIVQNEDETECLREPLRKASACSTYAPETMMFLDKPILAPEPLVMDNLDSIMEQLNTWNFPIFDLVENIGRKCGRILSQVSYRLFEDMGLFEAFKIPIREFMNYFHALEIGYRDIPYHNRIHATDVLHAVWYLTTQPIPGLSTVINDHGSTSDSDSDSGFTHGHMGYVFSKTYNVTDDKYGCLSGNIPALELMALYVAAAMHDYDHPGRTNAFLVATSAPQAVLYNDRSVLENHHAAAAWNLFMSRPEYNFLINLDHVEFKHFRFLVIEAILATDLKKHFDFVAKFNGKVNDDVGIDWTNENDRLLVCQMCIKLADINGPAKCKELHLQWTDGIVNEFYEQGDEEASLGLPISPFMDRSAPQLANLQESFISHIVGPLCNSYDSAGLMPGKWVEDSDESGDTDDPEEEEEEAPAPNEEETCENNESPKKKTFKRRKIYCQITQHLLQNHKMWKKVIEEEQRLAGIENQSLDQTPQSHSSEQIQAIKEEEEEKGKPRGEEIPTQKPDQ
T1 sequence (P08581 whole entry): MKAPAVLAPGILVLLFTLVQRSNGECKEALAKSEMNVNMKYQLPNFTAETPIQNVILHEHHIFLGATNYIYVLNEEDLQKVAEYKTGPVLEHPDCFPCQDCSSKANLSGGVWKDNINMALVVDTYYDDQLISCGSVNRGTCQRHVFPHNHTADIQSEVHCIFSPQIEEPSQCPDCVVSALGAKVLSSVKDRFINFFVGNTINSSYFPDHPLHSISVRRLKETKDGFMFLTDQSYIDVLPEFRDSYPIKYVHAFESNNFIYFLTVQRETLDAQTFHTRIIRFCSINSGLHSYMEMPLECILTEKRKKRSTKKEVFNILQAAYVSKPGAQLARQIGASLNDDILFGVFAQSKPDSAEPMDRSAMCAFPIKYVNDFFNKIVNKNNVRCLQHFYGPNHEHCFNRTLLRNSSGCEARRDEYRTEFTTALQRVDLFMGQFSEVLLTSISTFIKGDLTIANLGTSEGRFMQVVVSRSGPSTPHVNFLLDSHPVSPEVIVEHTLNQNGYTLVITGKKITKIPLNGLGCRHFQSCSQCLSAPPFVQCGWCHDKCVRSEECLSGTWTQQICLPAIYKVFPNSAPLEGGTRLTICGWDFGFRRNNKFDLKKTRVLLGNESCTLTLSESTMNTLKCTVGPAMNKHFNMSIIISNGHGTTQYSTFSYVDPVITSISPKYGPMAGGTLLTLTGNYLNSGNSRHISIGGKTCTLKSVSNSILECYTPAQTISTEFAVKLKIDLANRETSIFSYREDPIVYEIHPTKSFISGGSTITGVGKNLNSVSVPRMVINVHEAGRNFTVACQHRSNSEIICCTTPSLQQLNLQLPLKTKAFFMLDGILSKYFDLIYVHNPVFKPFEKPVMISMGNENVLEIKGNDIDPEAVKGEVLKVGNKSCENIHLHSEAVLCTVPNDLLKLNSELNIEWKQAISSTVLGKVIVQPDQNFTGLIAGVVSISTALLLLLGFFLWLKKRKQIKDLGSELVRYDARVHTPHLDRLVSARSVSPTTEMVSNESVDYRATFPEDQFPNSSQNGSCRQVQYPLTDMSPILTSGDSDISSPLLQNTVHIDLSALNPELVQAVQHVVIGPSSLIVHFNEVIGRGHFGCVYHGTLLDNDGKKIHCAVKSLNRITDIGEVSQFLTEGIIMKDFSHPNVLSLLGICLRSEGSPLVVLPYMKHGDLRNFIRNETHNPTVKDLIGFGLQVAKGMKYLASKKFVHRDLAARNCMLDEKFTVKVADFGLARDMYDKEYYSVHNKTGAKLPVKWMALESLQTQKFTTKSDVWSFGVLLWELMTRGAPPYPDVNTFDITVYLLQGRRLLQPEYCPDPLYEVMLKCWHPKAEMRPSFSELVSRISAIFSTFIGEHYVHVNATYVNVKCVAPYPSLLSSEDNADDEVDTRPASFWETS

With `Oc1ccc(Cn2cnc3ncc(-c4ccc(F)cc4)nc32)cc1`, the figures for the remaining at 0.5 h in [1] and in [2] were 56% and 51%, respectively.
Take `Cn1cc(-c2nn3c(Cc4ccc5ncccc5c4)nnc3s2)cn1`: the results for the CL free in series [3] and in [6] were 6.2 µL/min and 4.8 µL/min, respectively. This molecule also gave a half-life in [4] of 1.1 h. In addition, in series [5], the clearance was determined as 24.5 mL/min/kg.
In series [7], `CC(c1ccc2ncccc2c1)c1nnc2sc(-c3cnn(C)c3)nn12` (racemic) gave a 50% inhibitory concentration (IC50) of 30 nM. The CL free worked out at 7.4 µL/min in series [3] and 3.2 µL/min in series [6]. Besides, the inhibition constant (Ki) in series [8] was found to be 50 nM.
Regarding `Cn1cc(Nc2nn3c(C(F)(F)c4ccc5ncccc5c4)nnc3s2)cn1`, the half-life was 3.6 h in series [9], 2 h in [26], 1.8 h in series [31] and 1.4 h in series [33]. The values for the Cmax in [10], in series [22] and in series [35] were 1300 ng/mL, 150 ng/mL and 4800 ng/mL, respectively. Besides, the Vd turned out to be 1 L/kg in [11], 1.6 L/kg in series [17], 1.2 L/kg in series [21] and 0.7 L/kg in series [32]. Also, the AUC in series [12] is 9.9 µg/h/mL; in series [13], 0.6 µg/h/mL; in series [16], 16 µg/h/mL. Also, the bioavailability worked out at 29% in [14], 66% in series [15] and 100% in series [27]. Also, the IC50 is 4 nM in series [7] and 8070 nM in series [24]. Moreover, the Activity result was “Dose-dependent effect” in series [18], -23.9% in series [23] and “Non-Toxic” in [28]. Moreover, the clearance in [19] was determined as 23 mL/min/kg; in [29], 25 mL/min/kg; in [34], 14 mL/min/kg; in series [36], 21 mL/min/kg. In addition, the results for the T/C in series [20] and in [30] were 54.2% and 16.6%, respectively. Besides, in series [8], the affinity, expressed as Ki, was 21 nM. Moreover, the Ratio IC50 in series [25] amounted to 2020.
In the case of `Clc1cccc(Nc2nn3c(Cn4ccc5ncccc54)nnc3s2)c1`, the remaining at 0.5 h in [37] amounted to 60%.
Regarding `C[C@@H](c1ccc2ncccc2c1)c1nnc2sc(Nc3cnn(C)c3)nn12`, the IC50 in series [7] amounted to 5 nM; in series [24] it was 3000 nM. The molecule further registered a Ki in [8] of 20 nM. Besides, the Ratio IC50 in [25] turned out to be 600.
`Cc1nn(C)cc1-c1nn2c([C@@H](C)c3ccc4ncccc4c3)nnc2s1`: the IC50 in series [7] worked out at 3 nM; in [24] it was 100 nM. The Ratio IC50 in [25] worked out at 33.
Take `Oc1ccc(Cc2nnc3sc(Nc4cccc(Cl)c4)nn23)cc1Cl`: the remaining at 0.5 h in series [37] came out at 63%.
In the case of `Clc1cccc(Nc2nn3c(Cc4ccc5ncccc5c4)nnc3s2)c1`, the remaining at 0.5 h in [37] stood at 45%.
For the molecule `Oc1ccc(Cc2nnc3sc(Nc4ccccc4)nn23)cc1`, the remaining at 0.5 h turned out to be 40% in series [1] and 68% in [2].
Turning to `Oc1ccc(Cc2nnc3n2N=C(c2ccc(F)cc2)CS3)cc1`, the remaining at 0.5 h in [1] was found to be 2.6%; in series [2] it was 73%.
Take `Oc1ccc(Cc2nnc3sc(Nc4cccc(Cl)c4)nn23)cc1F`: the remaining at 0.5 h in series [37] was determined as 56%.
As to `Oc1ccc(Cc2nnc3ccc(-c4ccc(F)cc4)nn23)cc1`, the remaining at 0.5 h in [1] is 32%; in [2] it was 50%.
Regarding `C[C@H](c1ccc2ncccc2c1)c1nnc2sc(-c3cnn(C)c3)nn12`, the 50% inhibitory concentration (IC50) is 84 nM in series [7] and 7900 nM in series [24]. The CL free in series [3] was determined as 7 µL/min; in [6], 5.8 µL/min. Moreover, affinity in [8] was put at a Ki of 240 nM. Also, in series [25], the Ratio IC50 was determined as 95.
With `Oc1cccc(Cc2nnc3sc(Nc4cccc(Cl)c4)nn23)c1`, in [37], the remaining at 0.5 h was 55%.
Same read-out and setting: the value for `Clc1cccc(Nc2nn3c(Cc4ccc5c(c4)OCO5)nnc3s2)c1` was 64%.
`Cc1nn(C)cc1-c1nn2c([C@H](C)c3ccc4ncccc4c3)nnc2s1`: the figures for the IC50 in series [7] and in series [24] were 3 nM and 200 nM, respectively. For the same molecule, the Ratio IC50 in [25] came out at 67.

These data come from ChEMBL document CHEMBL4706768, “Discovery of Potent, Selective Triazolothiadiazole-Containing c-Met Inhibitors” (ACS Med Chem Lett, 2021).
